Screening results deposited in PubChem by several laboratories.
The full list was thinned out, with hits kept by preference.
UPR XBP1 act: adaptive UPR (XBP1) activation; CHO-XBP1 luciferase reporter, IRE1-XBP1 UPR activation, luminescence; percent of tunicamycin response, DMSO as zero; AID 463104; activation, % at 20 µM; 330,000 tested, 0.33% active;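 active = versus positive control, 20 µM dose yields 30% or more activation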
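Signal: luciferase luminescence; Assay system: CHO-XBP1 luciferase reporter cells; Amount: one thousand reporter cells per well; Dosing: 20 µM single concentration, DMSO 1%; Benchmarks: high control tunicamycin 10 µg/mL final, low control DMSO vehicle only; Schedule: 6 h compound exposure at 37 °C, 5% CO2; Evaluation: percent activation relative to tunicamycin reference.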
CHOP inhibitor: inhibitors of CHOP induction in ER stress response; CHO-K1 CHOP-promoter luciferase, tunicamycin-induced, 15-18 h; inhibition, % at 10 µM; 220,000 tested, 3.8% active; AID 2732;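 active = compounds that reduced the stress-induced luciferase reporter signal by more than about 70% of percent inhibition, limit read from the data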
UPR CHOP act: apoptotic UPR (CHOP) activation. CHO-CHOP luciferase reporter, luminescence; percent of tunicamycin response over DMSO baseline. 330,000 tested, 0.34% active. activation, % at 10 µM;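 active = at 10 µM dose, activation of 40% or more, normalized to positive control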
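Test system: CHO CHOP reporter cells. Input: 500 CHO-CHOP cells per well. Medium: F12 with 10% FBS. Technique: luciferase luminescence. Measure: percent activation relative to tunicamycin control. Dosing: 10 µM compound, 0.5% DMSO. Timing: 16-18 h cell attachment, then 6 h compound exposure, 37 °C.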
FXN GAA850 act: increases GAA850 frataxin promoter reporter activity. HEK293 lucGAA850 FXN promoter luciferase reporter, 24 h; percent of 10 µM SAHA response. activation, % at 6 µM. 360,000 tested, 0.56% active;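 active = activation above the average of all compounds screened plus 3 SD, cutoff fixed separately per campaign, cut at about 7.5% in these data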
CHOP confirm: confirmation of CHOP induction inhibitors; inhibition, % at 10 µM; shares compounds with CHOP inhibitor; AID 504437; 2,100 tested, 45% active; CHO-CHOP promoter luciferase reporter, tunicamycin-induced, luminescence;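 active = mean of three repeat readings of reporter signal inhibition above a set limit, cut at about 70% in these data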
Hits are given with their value.

Screening OC(CNCc1ccco1)Cn1c2ccc(Br)cc2c2cc(Br)ccc21 (configuration not stated) returned UPR XBP1 act inactive, CHOP inhibitor 108, UPR CHOP act inactive, FXN GAA850 act inactive and CHOP confirm inactive.
For COc1ccc2nc(Nc3nc(CSc4nc5ccccc5[nH]4)cc(=O)[nH]3)nc(C)c2c1 the results were UPR XBP1 act inactive, CHOP inhibitor 102.5, UPR CHOP act inactive, FXN GAA850 act inactive and CHOP confirm 102.8.
CCCCCCCCCCCCCCCC[n+]1cccc(C(=O)N(CC)CC)c1 was read as UPR XBP1 act inactive, CHOP inhibitor 108, UPR CHOP act inactive, FXN GAA850 act inactive and CHOP confirm 115.
COc1ccccc1C(=O)NC(=Nc1nc2ccccc2o1)NC(=O)c1ccccc1OC was read as UPR XBP1 act inactive, CHOP inhibitor 106, UPR CHOP act inactive, FXN GAA850 act inactive and CHOP confirm 134.
Cc1ccc([C@@H]2CC(=O)[C@@H]3CN(S(=O)(=O)c4ccc(C)cc4)[C@H](c4ccc(Cl)cc4)C[C@@H]3N2S(=O)(=O)c2ccc(Cl)cc2)cc1 was read as FXN GAA850 act inactive.
O=C1C2=C(NC(=S)NC2c2ccc(Cl)cc2)NC(c2ccc(Cl)cc2)N1c1ccc(Cl)cc1 (configuration not stated) was read as UPR XBP1 act inactive, CHOP inhibitor 98.0, UPR CHOP act inactive, FXN GAA850 act inactive and CHOP confirm inactive.
O=C(Cn1ncc(Cl)c(Cl)c1=O)NCC1CCCCC1 was read as CHOP inhibitor 108, FXN GAA850 act inactive and CHOP confirm inactive.
For CCCC(=O)N1CCC1(C)C(=O)Nc1cc(OC)ccc1OC (configuration not stated) the results were FXN GAA850 act inactive.
For CNc1ccc(Br)cc(C(=O)/C=C/c2ccc(Cl)cc2Cl)c1=O the results were UPR XBP1 act inactive, CHOP inhibitor 103, UPR CHOP act inactive, FXN GAA850 act inactive and CHOP confirm inactive.
`CSc1ccc(C(O)c2ncc(-c3ccc(F)cc3)[nH]2)cc1` (configuration not stated) gave FXN GAA850 act inactive.
For COC(=O)C1=C(C)NC2=C(C(=O)CCC2)C1c1cn(Cc2ccc(Cl)cc2Cl)nc1-c1ccccc1 (configuration not stated) the results were UPR XBP1 act inactive, CHOP inhibitor inactive, UPR CHOP act inactive and FXN GAA850 act inactive.
O=C(O)CC/C(=C\c1cc([N+](=O)[O-])ccc1Cl)c1nc2ccccc2s1 was read as CHOP inhibitor inactive and FXN GAA850 act inactive.
Cc1ccc(OCC(=O)N/N=C/c2cn[nH]c2-c2ccc(Cl)c(Cl)c2)cc1 was read as UPR XBP1 act inactive, CHOP inhibitor 99, UPR CHOP act inactive, FXN GAA850 act inactive and CHOP confirm 72.
For COCCNC(=O)C1CCCN(C(=O)c2nc(C)oc2C)CC1 (configuration not stated) the results were FXN GAA850 act inactive.
`CC(C)(C)c1ccc(NC(=O)Nc2ccc(F)cc2)cc1` gave UPR XBP1 act inactive, CHOP inhibitor 102.6, UPR CHOP act inactive, FXN GAA850 act inactive and CHOP confirm 107.2.
`Cc1ccc(NC(=O)N/C=C/c2ccc(Cl)cc2)cc1` gave UPR XBP1 act inactive, CHOP inhibitor inactive, UPR CHOP act inactive and FXN GAA850 act inactive.
Cc1ccc2oc(-c3cccc(NC(=O)c4cc(-n5cnnc5)ccc4Cl)c3)nc2c1 was read as UPR XBP1 act inactive, CHOP inhibitor 102, UPR CHOP act inactive, FXN GAA850 act inactive and CHOP confirm inactive.
Screening Cc1ccc(C)c(N2CCN(C(=O)C(Cc3ccccc3)n3cccc3)CC2)c1 (configuration not stated) returned UPR XBP1 act inactive, CHOP inhibitor inactive, UPR CHOP act inactive and FXN GAA850 act inactive.
`O=C(Cc1ccccc1)NC(=S)Nc1cccc(C(F)(F)F)c1` gave UPR XBP1 act inactive, CHOP inhibitor 107.7, UPR CHOP act inactive, FXN GAA850 act inactive and CHOP confirm 101.5.
CCCCCCn1c(CN2CCN(Cc3ccccc3)CC2)nc2c1c(=O)n(C)c(=O)n2C was read as UPR XBP1 act inactive, CHOP inhibitor 100.0, UPR CHOP act inactive, FXN GAA850 act inactive and CHOP confirm 120.2.
For Cc1n[nH]c(=S)n1/N=C/c1ccccc1OCc1ccc(Cl)cc1Cl the results were UPR XBP1 act inactive, CHOP inhibitor 102, UPR CHOP act inactive, FXN GAA850 act inactive and CHOP confirm inactive.
For O=C(Nc1ccc(N=Nc2ccccc2)cc1)c1ccccc1Cl the results were UPR XBP1 act inactive, CHOP inhibitor inactive, UPR CHOP act inactive and FXN GAA850 act inactive.
Screening CC1(C)c2ssc(=S)c2-c2ccccc2N1C(=O)c1ccco1 returned UPR XBP1 act inactive, CHOP inhibitor 98.5, UPR CHOP act inactive, FXN GAA850 act inactive and CHOP confirm inactive.
CCOc1ccc(C(=O)Nc2nnc(NC(=S)Nc3ccccc3)s2)cc1 was read as UPR XBP1 act inactive, CHOP inhibitor inactive, UPR CHOP act inactive and FXN GAA850 act inactive.
Screening O=c1[nH]c(NCCO)nc2c1C1(CCCCC1)Cc1ccccc1-2 returned UPR XBP1 act inactive, CHOP inhibitor 99, UPR CHOP act inactive, FXN GAA850 act inactive and CHOP confirm inactive.
For Cc1ccccc1OCC(=O)NNC(=O)c1ccc(-c2ccccc2)cc1 the results were UPR XBP1 act inactive, CHOP inhibitor 105.3, UPR CHOP act inactive, FXN GAA850 act inactive and CHOP confirm inactive.
Screening O=C(/C=C/c1ccc2c(c1)OCO2)Nc1c(C(=O)O)[nH]c2ccccc12 returned UPR XBP1 act inactive, CHOP inhibitor inactive, UPR CHOP act inactive and FXN GAA850 act inactive.
Screening CNC(=O)COC(=O)c1ccccc1C(=O)c1ccc(Cl)c([N+](=O)[O-])c1 returned CHOP inhibitor 97, FXN GAA850 act inactive and CHOP confirm inactive.
Screening COc1cc2nc(SCc3ccc(F)cc3)n(Cc3cccs3)c(=N)c2cc1OC returned UPR XBP1 act inactive, CHOP inhibitor inactive, UPR CHOP act inactive and FXN GAA850 act inactive.
For Cc1cc(C)c2nc(SCc3ccc([N+](=O)[O-])cc3)nc(C)c2c1 the results were UPR XBP1 act inactive, CHOP inhibitor inactive, UPR CHOP act inactive and FXN GAA850 act inactive.
For Cc1ccc(C(=O)NC(=S)Nc2cc(C(F)(F)F)ccc2Cl)cc1 the results were UPR XBP1 act inactive, CHOP inhibitor inactive, UPR CHOP act inactive and FXN GAA850 act inactive.
Screening CC1CCCCC1n1c(=S)[nH]c2ccccc2c1=O (configuration not stated) returned UPR XBP1 act inactive, CHOP inhibitor 103, UPR CHOP act inactive, FXN GAA850 act inactive and CHOP confirm inactive.
Cc1cc(OCC(=O)OCC(=O)N(Cc2ccccc2)C(C)(C)C)ccc1Cl was read as FXN GAA850 act inactive.
`CCN(CC)S(=O)(=O)c1ccc(Oc2ccccc2OC)cc1` gave UPR XBP1 act inactive, CHOP inhibitor inactive, UPR CHOP act inactive and FXN GAA850 act inactive.
CCC(=O)N1CCN(c2cc(C)ccc2C)CC1 was read as UPR XBP1 act inactive, CHOP inhibitor inactive, UPR CHOP act inactive and FXN GAA850 act inactive.
Screening CCCCc1ccc(S(=O)(=O)NC(=O)C2(C)CCN2C(=O)c2cccc(F)c2)cc1 (configuration not stated) returned FXN GAA850 act inactive.
Screening CC(C)OCc1c(C(=O)OC/C(O)=C(\C#N)c2nc3ccccc3[nH]2)oc2ccccc12 returned UPR XBP1 act inactive, CHOP inhibitor inactive, UPR CHOP act inactive and FXN GAA850 act inactive.
